The inhibition is the drop in the measured response relative to a control, in per cent.

The test system of assay [1] is MONO-MAC-6. Nature of the assay: Viability of MM6 cells at 50 uM by Roche-XTT assay relative to control. It counts as functional, Homo sapiens. (In general: Tetrazolium dyes change colour on reduction, which living cells bring about.)
The subject of another assay is AEC. Nature of the assay: Viability of BAEC by Roche-XTT assay relative to control. Details: concentration or dose not given beside the values. It counts as functional, Bos taurus. The essentials:
(§1)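 XTT assay: metabolically active cells convert yellow tetrazolium XTT to orange formazan. Untreated control viability set to 100%. Cells were BAEC or MM6 as named in each line; MM6 tested at 100 µM.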

Assay [2] is described as follows: Inhibition of MM6 cell adhesion to BAEC at 100 uM relative to control by static assay. It counts as functional. The procedure, abridged: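 BAEC monolayers (passage 1-3, 7 days after seeding) stimulated with 20 ng/mL TNFα for 4 or 16 h, test agent in DMSO or vehicle for 20 min at 37 °C/5% CO2. After washing, leukocytes added at 1 × 10^6 cells/mL for 30 min at 37 °C. Non-adherent cells washed off, adherent cells counted microscopically. TNFα-stimulated adhesion set to 100%. Single concentration, 100 µM.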

In assay [3] the test system is MONO-MAC-6. Nature of the assay: Viability of MM6 cells at 100 uM by Roche-XTT assay relative to control. It counts as functional, Homo sapiens. The essentials:
as §1

For assay [4], the target named is T1, L-selectin (Homo sapiens) (UniProt P14151).
T1 sequence (whole entry): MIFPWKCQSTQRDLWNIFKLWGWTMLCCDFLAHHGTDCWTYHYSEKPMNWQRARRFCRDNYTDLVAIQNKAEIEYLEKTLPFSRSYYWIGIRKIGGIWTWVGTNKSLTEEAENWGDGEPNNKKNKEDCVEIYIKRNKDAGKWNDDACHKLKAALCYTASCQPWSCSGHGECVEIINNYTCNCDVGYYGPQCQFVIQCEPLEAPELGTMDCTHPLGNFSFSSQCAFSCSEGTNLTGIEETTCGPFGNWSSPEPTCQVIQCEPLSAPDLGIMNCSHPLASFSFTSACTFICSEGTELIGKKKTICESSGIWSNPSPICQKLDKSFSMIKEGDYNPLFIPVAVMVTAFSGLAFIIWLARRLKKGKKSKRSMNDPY
Kind of assay: Inhibition of sLex binding to L-selectin at 100 uM relative to control by glyco-ELISA assay. The essentials: (§2)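 Cell-free competitive binding assay. The named selectin is immobilized on microtiter plates, and compound plus sLex-tyrosine sulfate on biotinylated polyacrylamide are added. After incubation, bound ligand is detected by streptavidin-peroxidase, OD 414 nm, with empty-plate absorbance subtracted. Wells coated only with sLex define 0%; EDTA (blocks Ca2+-dependent binding) defines 100% inhibition.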
For orientation: In an ELISA, binding on a coated surface is turned into a signal by an enzyme label.

The test system of another assay is Mus musculus. Nature of the assay: Reduction in proteose peptone-induced PMN extravasation in C57BL/J mouse peritonitis model at 50 mg/kg, ip. Further details: scale not given: the % may be the effect or the level left. It counts as functional. The settings on record: route intraperitoneal. The essentials:
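Male C57BL/6 mice received 100 µL of a 50 mg/mL compound suspension in corn oil ip, or vehicle, then 1 h later 3 mL of 3% proteose peptone ip. Peritoneal leukocytes were lavaged at 6 h with cold HBSS/5 mM EDTA and stained with PE-conjugated anti-PMN, MOMA-2 and anti-CD2 antibodies. Cells were classified by scatter and fluorescence. Mean ± SEM, n = 4.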

For assay [5], the target named is T2, P-selectin (Homo sapiens) (UniProt P16109).
T2 sequence (whole entry): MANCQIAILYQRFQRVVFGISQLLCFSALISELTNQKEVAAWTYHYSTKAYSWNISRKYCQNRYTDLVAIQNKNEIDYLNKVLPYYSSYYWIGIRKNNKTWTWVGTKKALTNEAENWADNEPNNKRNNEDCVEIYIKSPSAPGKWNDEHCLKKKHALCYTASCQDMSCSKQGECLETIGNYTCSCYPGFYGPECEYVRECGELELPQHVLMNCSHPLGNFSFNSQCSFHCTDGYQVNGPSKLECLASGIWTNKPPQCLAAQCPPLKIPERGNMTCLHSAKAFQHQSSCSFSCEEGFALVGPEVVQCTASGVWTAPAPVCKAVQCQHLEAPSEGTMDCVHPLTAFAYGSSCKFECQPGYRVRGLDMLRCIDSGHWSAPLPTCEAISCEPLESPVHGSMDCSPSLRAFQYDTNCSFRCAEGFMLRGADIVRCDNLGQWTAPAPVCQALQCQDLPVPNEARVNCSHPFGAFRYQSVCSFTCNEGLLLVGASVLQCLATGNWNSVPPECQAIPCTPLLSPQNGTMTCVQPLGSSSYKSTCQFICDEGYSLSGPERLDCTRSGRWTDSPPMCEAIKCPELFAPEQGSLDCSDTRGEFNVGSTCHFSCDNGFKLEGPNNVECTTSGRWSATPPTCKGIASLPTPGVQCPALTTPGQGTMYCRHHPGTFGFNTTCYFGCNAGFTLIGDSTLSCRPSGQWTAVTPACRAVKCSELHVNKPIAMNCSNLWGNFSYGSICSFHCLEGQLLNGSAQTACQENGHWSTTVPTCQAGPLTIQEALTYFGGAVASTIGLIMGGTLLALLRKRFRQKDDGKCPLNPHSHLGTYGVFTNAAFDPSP
Kind of assay: Inhibition of sLex binding to P-selectin at 100 uM relative to control by glyco-ELISA assay. The essentials: as §2

For assay [6], the target named is T3, E-selectin (Homo sapiens) (UniProt P16581).
T3 sequence (whole entry): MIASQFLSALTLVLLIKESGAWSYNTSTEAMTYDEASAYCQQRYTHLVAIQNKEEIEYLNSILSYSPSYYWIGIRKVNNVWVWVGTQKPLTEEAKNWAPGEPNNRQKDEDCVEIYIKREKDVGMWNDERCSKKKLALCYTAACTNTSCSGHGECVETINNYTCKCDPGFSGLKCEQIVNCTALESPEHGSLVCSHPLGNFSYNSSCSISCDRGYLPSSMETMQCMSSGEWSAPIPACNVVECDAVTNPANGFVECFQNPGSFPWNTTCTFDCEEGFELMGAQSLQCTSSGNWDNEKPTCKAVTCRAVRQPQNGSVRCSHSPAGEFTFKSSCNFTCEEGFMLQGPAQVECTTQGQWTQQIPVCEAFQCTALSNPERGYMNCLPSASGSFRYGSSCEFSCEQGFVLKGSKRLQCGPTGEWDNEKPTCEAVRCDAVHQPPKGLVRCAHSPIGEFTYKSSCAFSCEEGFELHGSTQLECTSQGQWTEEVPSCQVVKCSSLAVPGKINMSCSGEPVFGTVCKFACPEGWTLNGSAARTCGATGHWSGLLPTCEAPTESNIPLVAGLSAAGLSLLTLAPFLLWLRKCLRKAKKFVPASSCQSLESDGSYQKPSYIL
Nature of the assay: Inhibition of sLex binding to E-selectin at 100 uM relative to control by glyco-ELISA assay. The essentials:
as §2

The nature of assay [7]: Viability in ATP-lite assay relative to control. Further details: concentration or dose not given beside the values. It counts as functional.
The target of assay [8] is T2, P-selectin (Homo sapiens). Kind of assay: Inhibition of sLex binding to P-selectin at 500 uM relative to control by glyco-ELISA assay. The essentials: as §2
Assay [9] has as its target T1, L-selectin (Homo sapiens). Kind of assay: Inhibition of sLex binding to L-selectin at 500 uM relative to control by glyco-ELISA assay. The essentials:
as §2

`CCCCCCCCCCOc1cccc(OCCCCCCON=C(c2ccc(C(=O)O)cc2)c2ccc(C(=O)O)cc2)c1`: the Activity is 12% with MONO-MAC-6 [1] and 40% with AEC. Besides, in assay [2], the inhibition at 100 µM was 67%.
For `CCCCCCCCCCOc1cc(OCCCCCCCCCC)cc(OCCCCCCN(c2ccc(C(=O)O)cc2)c2ccc(C(=O)O)cc2)c1`, the Activity in the assay with MONO-MAC-6 [3] is reported as 112%; with AEC it was 102%; in the assay with Mus musculus, 44%; in assay [7] it was 77%. Moreover, the inhibition in [4] stood at 41%; in [5], 35%; in assay [6], 94%; in [8], 81%; in assay [9], 82%. Besides, the inhibition at 100 µM in assay [2] turned out to be 107%.

(Values after ChEMBL document CHEMBL1137388, “A novel class of potent nonglycosidic and nonpeptidic pan-selectin inhibitors” (2006).)
